Data taken from ChEMBL document CHEMBL4177525, “Synthesis and evaluation of frentizole-based indolyl thiourea analogues as MAO/ABAD inhibitors for Alzheimer's disease treatment” (Bioorg Med Chem, 2017).
Active and inactive are the calls of the source. No cut-off for these calls is given here.

Legend:
[1] = target: T1, peroxidase (horseradish peroxidase) (Raphanus sativus, UniProt K7N5L9); assay: Inhibition of horse radish peroxidase assessed as residual activity at 5 uM by amplex red dye based fluorescence assay; conditions: horseradish peroxidase (isolated enzyme), probe Amplex Red, read-out: Activity
How it was run: (§1)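 HRP (0.02 U/mL) given H2O2 20 µM directly as substrate plus Ampliflu Red 20 µM in 50 mM potassium phosphate pH 7.4. Compound at 50 or 5 µM, 1% DMSO; controls DMSO only. Resorufin fluorescence read at ex 535/em 595 nm, 30°C, as remaining HRP activity.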

[2] = Quenching activity of the compound assessed as reduction in resorufin fluorescence; type: functional
How it was run: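 Resorufin at 1 µM and 10 µM measured for fluorescence in the presence of compound at 50 µM.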

[3] = target: T1, peroxidase (horseradish peroxidase); assay: Inhibition of horse radish peroxidase assessed as residual activity at 50 uM by amplex red dye based fluorescence assay; conditions: horseradish peroxidase (isolated enzyme), probe Amplex Red, read-out: Activity; how it was run: as §1
[4] = target: Amyloid beta-binding alcohol dehydrogenase (Homo sapiens, UniProt Q2L8D9); assay: Inhibition of ABAD (unknown origin) assessed as residual activity at 100 uM using acetoacetyl-CoA in presence of NADH by spectrophotometric assay relative to control
How it was run: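 Recombinant ABAD at 0.5 µg/mL with NADH 250 µM and acetoacetyl-CoA 120 µM; compound at 100 µM in 1% DMSO, controls with matching DMSO. Buffer 10 mM HEPES, 0.5% gelatin, pH 7.4 at 37°C. NADH consumption read as falling absorbance at 340 nm; reported as % remaining activity ± SEM from two biological repeats, each with three technical repeats.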

[5] = target: T2, Amine oxidase [flavin-containing] A (Homo sapiens, UniProt P21397); assay: Inhibition of human purified MAO-A expressed in insect cell membranes assessed as reduction in conversion of kynuramine to 4-hydroxyquinoline by spectrophotometric assay
T2 sequence (P21397 whole entry): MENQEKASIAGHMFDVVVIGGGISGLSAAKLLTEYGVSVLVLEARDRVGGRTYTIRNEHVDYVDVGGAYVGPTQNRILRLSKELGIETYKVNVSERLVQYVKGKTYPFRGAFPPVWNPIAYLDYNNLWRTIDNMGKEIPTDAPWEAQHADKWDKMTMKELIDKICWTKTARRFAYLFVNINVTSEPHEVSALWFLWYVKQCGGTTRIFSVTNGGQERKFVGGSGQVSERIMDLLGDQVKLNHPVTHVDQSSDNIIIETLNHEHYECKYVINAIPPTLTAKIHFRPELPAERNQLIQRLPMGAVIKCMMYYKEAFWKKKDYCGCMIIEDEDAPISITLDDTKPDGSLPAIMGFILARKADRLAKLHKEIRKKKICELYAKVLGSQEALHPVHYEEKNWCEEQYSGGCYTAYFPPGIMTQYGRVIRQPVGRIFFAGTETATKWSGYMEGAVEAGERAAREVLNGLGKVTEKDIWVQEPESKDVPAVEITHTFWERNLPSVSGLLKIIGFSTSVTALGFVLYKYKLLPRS

[6] = Solubility of the compound at 100 uM; type: physicochemical
How it was run: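 Compounds checked for solubility in assay buffer at 100 µM.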

[7] = Cytotoxicity against CHOK1 cells assessed as reduction in cell viability after 24 hrs by MTT assay; type: cell-based, Cricetulus griseus; conditions: chinese hamster, CHO-K1 cells; read-out: LC50
How it was run: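 CHO-K1 cells grown as ECACC recommends, seeded 8000 per well; compounds from DMSO stocks diluted in F-12 with 10% FBS and 1% pen/strep (final DMSO at most 0.5%), exposed 24 h. Medium then replaced with 10 µM MTT for about 3 h, formazan dissolved in DMSO, absorbance read at 570 nm (650 nm reference). LC50 from control-subtracted triplicates by four-parameter regression; mean ± SEM of 3 independent runs.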

[8] = target: T3, Amine oxidase [flavin-containing] B (Homo sapiens, UniProt P27338); assay: Inhibition of human membrane bound MAO-B expressed in insect cell membranes assessed as reduction in conversion of kynuramine to 4-hydroxyquinoline by spectrophotometric assay
T3 sequence (P27338 whole entry): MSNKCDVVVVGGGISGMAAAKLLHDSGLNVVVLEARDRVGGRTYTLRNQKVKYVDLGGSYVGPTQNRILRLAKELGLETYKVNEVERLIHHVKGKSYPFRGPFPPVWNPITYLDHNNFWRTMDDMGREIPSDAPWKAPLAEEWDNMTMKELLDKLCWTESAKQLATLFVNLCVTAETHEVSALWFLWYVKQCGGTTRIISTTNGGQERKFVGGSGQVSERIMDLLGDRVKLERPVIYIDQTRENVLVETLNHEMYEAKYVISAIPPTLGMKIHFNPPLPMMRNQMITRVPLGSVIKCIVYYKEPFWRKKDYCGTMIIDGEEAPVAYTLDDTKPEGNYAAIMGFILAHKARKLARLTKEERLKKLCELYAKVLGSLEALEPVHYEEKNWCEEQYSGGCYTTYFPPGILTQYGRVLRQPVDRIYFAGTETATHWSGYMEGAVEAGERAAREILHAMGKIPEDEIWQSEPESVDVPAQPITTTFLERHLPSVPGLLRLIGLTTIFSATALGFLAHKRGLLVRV
How it was run: (§2)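 Human MAO-A or MAO-B expressed in insect cell membranes, diluted 1/4000 (A) or 1/2000 (B). Kynuramine at 2×KM: 60 µM for MAO-A, 30 µM for MAO-B. Assay in 50 mM potassium phosphate pH 7.5, 30°C, 1% DMSO, absorbance at 314 nm. Inhibitor varied over 4 orders of magnitude, up to 100 µM. Linear rates from 8-10 assays fitted by 3-parameter regression with bottom fixed at zero; IC50 ± SE of estimate.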

[9] = target: T2, Amine oxidase [flavin-containing] A; assay: Inhibition of human membrane bound MAO-A expressed in insect cell membranes assessed as reduction in conversion of kynuramine to 4-hydroxyquinoline by spectrophotometric assay; how it was run: as §2

T1 sequence (K7N5L9 whole entry): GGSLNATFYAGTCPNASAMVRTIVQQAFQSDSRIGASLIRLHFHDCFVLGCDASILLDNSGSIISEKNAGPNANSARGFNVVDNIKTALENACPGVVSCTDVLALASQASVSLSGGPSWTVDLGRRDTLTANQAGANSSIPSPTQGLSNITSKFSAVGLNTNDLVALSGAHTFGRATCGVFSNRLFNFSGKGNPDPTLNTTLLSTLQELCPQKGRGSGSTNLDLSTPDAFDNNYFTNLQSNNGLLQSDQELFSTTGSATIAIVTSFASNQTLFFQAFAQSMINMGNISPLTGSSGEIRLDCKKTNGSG

Structure (SMILES)	activity at 5 µM [1] [%]	Activity [2]	activity at 50 µM [3] [%]	Activity [4] [%]	IC50 ([5]; read-out: IC50) [µM]	solubility [6]	CC50 at 24 h [7] [µM]	IC50 [5]	IC50 ([8]; read-out: IC50) [µM]	IC50 ([9]; read-out: IC50) [µM]	IC50 [8]	IC50 [9]
CC(=O)c1ccc(NC(=S)Nc2ccc3[nH]ccc3c2)cc1	66.3	inactive	41.8	79.2	67	Soluble	154					
Oc1cccc(NC(=S)Nc2ccc3[nH]ccc3c2)c1	81.4	inactive	50.9	91.6		Soluble	977	Not Active				
Cc1ccc(NC(=S)Nc2ccc3[nH]ccc3c2)c(O)c1	47.3	inactive	36.2	87.2		Soluble	370	Not Active	3.2	24		
CC(=O)Nc1ccc(NC(=S)Nc2ccc3[nH]ccc3c2)cc1	68.1	inactive	39.3	93	71	Soluble	1040		37	70		
O=C(c1ccccc1)c1ccc(NC(=S)Nc2ccc3[nH]ccc3c2)cc1	79.1	inactive	71.4	80.4		Soluble	20	Not Active				
Oc1cc(Cl)ccc1NC(=S)Nc1ccc2[nH]ccc2c1	58.9	inactive	35.9	76	39	Soluble	251		0.3	6.3		
S=C(Nc1ccc(Oc2ccccc2)cc1)Nc1ccc2[nH]ccc2c1	73.1	inactive	65.6	90.9		Soluble	36	Not Active				
COc1ccc(CNC(=S)Nc2ccc3[nH]ccc3c2)cc1	83.5	inactive	54.4	88.5		Soluble	232	Not Active				
S=C(Nc1ccccc1)Nc1ccc2[nH]ccc2c1	81.4	inactive	46.1	85.8	> 30	Soluble	337		60	57.5		
COc1ccc2nc(NC(=O)Nc3ccccc3)sc2c1 [FRENTIZOLE]							31	Not Active			Not Active	Not Active
COC(=O)c1cc(NC(=S)Nc2ccc3[nH]ccc3c2)ccc1O	61.2	inactive	42.2	90		Soluble	423	Not Active	31	> 100		
COc1ccc(NC(=S)Nc2ccc3[nH]ccc3c2)cc1	67.6	inactive	46.5	91.3	36	Soluble	476		37	36		
COc1ccc(NC(=S)Nc2ccc3[nH]ccc3c2)cc1OC	61	inactive	41.5	93.8		Soluble	797	Not Active				
OCc1ccc(NC(=S)Nc2ccc3[nH]ccc3c2)cc1	88.2	inactive	51.4	84.2		Soluble	1080	Not Active				
S=C(Nc1ccc2[nH]ccc2c1)Nc1cccc2cnccc12	63.3	inactive	47.9	96.5	24	Soluble	> 400		4	24		
CCOC(=O)c1ccc(NC(=S)Nc2ccc3[nH]ccc3c2)cc1	65.8	inactive	36.6	74.6	71	Soluble	123					
